Test results from ChEMBL document CHEMBL1148329, “Synthesis and structure-activity studies on N-[5-(1H-imidazol-4-yl)-5,6,7,8-tetrahydro-1-naphthalenyl]methanesulfonamide, an imidazole-containing alpha(1A)-adrenoceptor agonist” (J Med Chem, 2004).

Key:
[1] = Selectivity is ratio of efficacy of alpha-1B to that of alpha1A adrenoceptor; assay type: functional
[2] = molecular target: T1, Alpha-1A adrenergic receptor (Oryctolagus cuniculus) (UniProt O02824); assay: Efficacy relative to phenylephrine (PE) to constrict tissue containing the alpha-1A adrenergic receptor in rabbit urethra; assay type: functional, tissue-based
T1 sequence (whole entry): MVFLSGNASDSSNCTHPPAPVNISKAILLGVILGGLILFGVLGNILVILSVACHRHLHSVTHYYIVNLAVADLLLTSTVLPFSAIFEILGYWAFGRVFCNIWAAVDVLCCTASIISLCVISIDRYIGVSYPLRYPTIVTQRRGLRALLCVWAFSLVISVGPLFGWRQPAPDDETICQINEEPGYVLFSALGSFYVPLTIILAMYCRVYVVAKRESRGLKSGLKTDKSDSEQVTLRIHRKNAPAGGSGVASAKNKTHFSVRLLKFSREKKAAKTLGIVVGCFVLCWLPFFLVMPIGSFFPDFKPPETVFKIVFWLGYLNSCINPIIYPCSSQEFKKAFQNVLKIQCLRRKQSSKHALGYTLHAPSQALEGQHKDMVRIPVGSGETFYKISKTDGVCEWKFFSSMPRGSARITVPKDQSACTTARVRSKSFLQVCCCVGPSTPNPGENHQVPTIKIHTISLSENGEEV
In short: (§1)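 α1-agonist dose–response curves in isolated tissue: rabbit urethra (α1A), rat spleen (α1B), rat aorta (α1D). Agonist potency and efficacy read from the concentration–response curves.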

[3] = molecular target: T1, Alpha-1A adrenergic receptor (Oryctolagus cuniculus); assay: Functional agonism of the compounds to constrict tissue containing the alpha-1A adrenergic receptor in rabbit urethra; assay type: tissue-based; in short: as §1
[4] = molecular target: T2, Alpha-1B adrenergic receptor (Rattus norvegicus) (UniProt P15823); assay: Efficacy relative to phenylephrine (PE) constriction of rat spleen containing alpha-1B adrenergic receptor; assay type: functional, tissue-based; in short: as §1
T2 sequence (whole entry): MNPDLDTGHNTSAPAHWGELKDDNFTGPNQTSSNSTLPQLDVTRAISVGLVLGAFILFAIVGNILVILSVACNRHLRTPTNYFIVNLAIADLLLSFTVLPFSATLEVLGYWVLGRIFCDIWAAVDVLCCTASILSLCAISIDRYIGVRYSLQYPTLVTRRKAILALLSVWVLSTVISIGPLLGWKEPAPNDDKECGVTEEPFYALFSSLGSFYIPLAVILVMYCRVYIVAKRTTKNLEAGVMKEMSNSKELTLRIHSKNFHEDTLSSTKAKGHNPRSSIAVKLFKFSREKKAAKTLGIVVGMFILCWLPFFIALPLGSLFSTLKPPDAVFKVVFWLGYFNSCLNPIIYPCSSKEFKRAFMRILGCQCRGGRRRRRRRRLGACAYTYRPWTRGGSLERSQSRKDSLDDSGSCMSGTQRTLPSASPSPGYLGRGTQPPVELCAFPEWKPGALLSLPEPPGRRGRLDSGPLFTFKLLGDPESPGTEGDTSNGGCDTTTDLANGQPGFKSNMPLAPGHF

[5] = molecular target: Alpha adrenergic receptor 1A and 1D (Rattus norvegicus) (UniProt P23944+P43140); assay: Selectivity is ratio of pKi (binding affinity) of Alpha-1D to that of alpha1A; assay type: protein assay
[6] = molecular target: T3, Alpha-2A adrenergic receptor (Rattus norvegicus) (UniProt P22909); assay: Efficacy relative to clonidine to constrict tissue containing the alpha-2A adrenergic receptor in rat prostatic vas deferens
T3 sequence (whole entry): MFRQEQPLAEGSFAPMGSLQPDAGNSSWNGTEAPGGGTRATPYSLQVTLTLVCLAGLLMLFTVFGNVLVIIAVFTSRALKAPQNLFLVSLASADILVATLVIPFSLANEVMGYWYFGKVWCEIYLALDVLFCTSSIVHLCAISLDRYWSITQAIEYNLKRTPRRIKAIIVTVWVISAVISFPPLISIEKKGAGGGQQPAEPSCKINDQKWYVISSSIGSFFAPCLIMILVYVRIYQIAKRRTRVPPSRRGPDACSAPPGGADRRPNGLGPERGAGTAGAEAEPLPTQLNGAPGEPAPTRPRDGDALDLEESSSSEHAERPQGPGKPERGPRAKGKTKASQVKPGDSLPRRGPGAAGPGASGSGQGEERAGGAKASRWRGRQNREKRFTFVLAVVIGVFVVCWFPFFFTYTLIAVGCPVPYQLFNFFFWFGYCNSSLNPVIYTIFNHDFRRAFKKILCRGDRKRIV

Canis familiaris [7] = assay: Uroselectivity was determined by measuring effective dose required for 20 mmHg increase of mean arterial pressure (MAP) in vivo in dog; assay type: functional, Canis lupus familiaris, Artery
In short: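 Dog model recording intraurethral pressure (IUP) and mean arterial pressure (MAP) simultaneously. Increasing iv doses given, maximal effect of each dose taken. Doses giving a 5 mmHg rise in IUP (ED Δ5) or 20 mmHg rise in MAP (ED Δ20) were calculated, in nmol/kg ± SEM, n ≥ 4 (2 or 3 where footnoted).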

Rattus norvegicus = species on record: Rattus norvegicus; assay: Relative affinities for alpha2B and alpha1A receptors
[8] = Selectivity is ratio of efficacy of alpha-2A to that of alpha1A adrenoceptor; assay type: functional
[9] = molecular target: T3, Alpha-2A adrenergic receptor (Rattus norvegicus); assay: Functional agonism to constrict tissue containing alpha-2A adrenergic receptor in rat prostatic vas deferens; assay type: tissue-based
Canis familiaris [10] = species on record: Canis familiaris; assay: Ratio of MAP ED delta20 to that of IUP ED delta5
[11] = Relative affinities for alpha-2a and alpha-1A receptors
[12] = molecular target: T4, Alpha-1D adrenergic receptor (Rattus norvegicus) (UniProt P23944); assay: Efficacy relative to phenylephrine (PE) constrict tissue containing the alpha-1D adrenergic receptor in rat aorta; assay type: functional, tissue-based; in short: as §1
T4 sequence (whole entry): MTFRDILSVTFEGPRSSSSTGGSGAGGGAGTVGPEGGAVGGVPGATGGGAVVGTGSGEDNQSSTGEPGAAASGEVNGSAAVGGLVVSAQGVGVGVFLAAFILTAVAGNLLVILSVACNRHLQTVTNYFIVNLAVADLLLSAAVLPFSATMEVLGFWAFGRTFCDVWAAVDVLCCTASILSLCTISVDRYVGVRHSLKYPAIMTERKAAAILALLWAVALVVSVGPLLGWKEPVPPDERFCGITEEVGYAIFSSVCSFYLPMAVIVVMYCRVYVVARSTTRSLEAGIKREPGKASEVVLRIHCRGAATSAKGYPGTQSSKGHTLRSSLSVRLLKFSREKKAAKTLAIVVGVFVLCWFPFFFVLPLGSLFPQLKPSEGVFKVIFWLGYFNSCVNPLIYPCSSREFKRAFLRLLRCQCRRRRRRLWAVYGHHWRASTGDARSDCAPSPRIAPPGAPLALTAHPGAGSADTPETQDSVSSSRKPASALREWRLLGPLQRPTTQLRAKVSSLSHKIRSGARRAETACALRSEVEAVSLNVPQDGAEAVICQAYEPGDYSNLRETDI

Row | Compound | Selectivity [1] | Efficacy [2] | pD2 [3] | Efficacy [4] | Selectivity [5] | Efficacy [6] | ED delta20 (Canis familiaris [7]) | Selectivity (Rattus norvegicus) | Selectivity [8] | pD2 [9] | Ratio (Canis familiaris [10]) | Selectivity [11] | Efficacy [12]
1 | COc1ccc(OC)c(C(O)CN)c1 (stereo unspecified) [DESGLYMIDODRINE] | 12 | 133% | 5.15 | 68% | 0.8 | 20% | 250 nM/kg | 0.9 | 0.001 | 8.23 | 1.3 | 0.7 | 68%
2 | O=S(=O)(CC(F)(F)F)Nc1cccc2c1CCCC2c1c[nH]cn1 (single isomer, unassigned; (+)) |  | 52% | 5.73 |  | > 80 | 100% | 450 nM/kg | > 80 | 0.14 | 6.59 | 3 | 8 | 
3 | CC(N)C(O)c1ccccc1 (stereo unspecified) [PHENYLPROPANOLAMINE] | 1 | 68% | 3.63 | 34% | 1 | 85% | 330 nM/kg | 0.03 | 0.03 |  | 0.4 | 0.03 | 91%
4 | O=C(Nc1cccc2c1CCCC2c1c[nH]cn1)C(F)(F)F (stereo unspecified) |  | 118% | 6.28 | 19% | 20 | 100% | 216 nM/kg | 4 | 0.1 | 7.14 | 1.1 | 2 | 
5 | CN(c1cccc2c1CCCC2c1c[nH]cn1)S(C)(=O)=O (stereo unspecified) |  | 79% | 6.16 |  | 3 | 100% | 225.3 nM/kg | 4 | 0.12 | 7.08 | 2.5 | 0.4 | 
